In ChEMBL document CHEMBL3244336, “Antitumor agents. 1. 1,4-Bis[(aminoalkyl)amino]-9,10-anthracenediones” (J Med Chem, 1979) one finds ILS and Activity data, which are given here for eleven compounds.

SMILES strings stand for the structures. Active and inactive are the calls of the source. The rule behind the calls is not given here.

The subject of assay [1] is P388. The assay is described as follows: Antitumor activity against mouse P388 cells allografted in mouse assessed as increase of median life span at 200 mg/kg, ip on day 1, 5 and 9 measured up to 60 days relative to control. Type of assay: functional. The note with it: route intraperitoneal. A digest of the protocol: (§1)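 BDF1 or CDF1 mice inoculated ip with ascitic P388 leukemia cells. Dosing ip on days 1, 5 and 9. Deaths recorded for 60 days; % increase in median life span over controls. "Cures" are survivors/total at 60 days.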

The subject of assay [2] is P388. The assay is described as follows: Antitumor activity against mouse P388 cells allografted in mouse assessed as disease cure at 25 mg/kg, ip on day 1, 5 and 9 measured up to 60 days. Type of assay: functional, organism-based. Set-up: dose 25 mg/kg. A digest of the protocol:
(§2)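 BDF1 or CDF1 mice inoculated ip with ascitic P388 leukemia cells, dosed ip on days 1, 5 and 9. Deaths recorded for 60 days; "cures" taken as number of survivors/total at 60 days.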

The subject of assay [3] is P388. The assay is described as follows: Antitumor activity against mouse P388 cells allografted in mouse assessed as increase of median life span at 25 mg/kg, ip on day 1, 5 and 9 measured up to 60 days relative to control. Type of assay: functional. To be noted: route intraperitoneal. Put shortly: as §1
Assay [4] deals with B16. The assay is described as follows: Antitumor activity against mouse B16 cells allografted in BDF1 mouse assessed as increase of median life span at 12.5 mg/kg, ip on day 1 to 9 measured up to 80 days relative to control. In kind it is functional. The note with it: route intraperitoneal.
Assay [5] has as its system P388. Put plainly: Antitumor activity against mouse P388 cells allografted in mouse assessed as disease cure at 200 mg/kg, ip on day 1, 5 and 9 measured up to 60 days. In kind it is functional, organism-based. Details: dose 200 mg/kg. A digest of the protocol: as §2
Assay [6] relates to B16. Put plainly: Antitumor activity against mouse B16 cells allografted in BDF1 mouse assessed as increase of median life span at 50 mg/kg, ip on day 1 to 9 measured up to 80 days relative to control. The note with it: route intraperitoneal. In kind it is functional. A digest of the protocol:
(§3)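 BDF1 mice implanted ip with a homogenate from 0.05 g of B16 tumor. Test agent given ip on days 1-9. Deaths recorded for 80 days. Result is % increase in median life span over untreated controls. "Cures" are survivors/total at 80 days.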

Assay [7] deals with Lewis lung carcinoma cell line. Put plainly: Antitumor activity against mouse LLC cells intravenously implanted in mouse. Type of assay: functional, cell-based.
Assay [8] has as its system Lewis lung carcinoma cell line. Put plainly: Antitumor activity against mouse LLC cells subcutaneously implanted in mouse. In kind it is functional, cell-based.
Assay [9] deals with P388. Put plainly: Antitumor activity against mouse P388 cells allografted in mouse assessed as increase of median life span at 3.1 mg/kg, ip on day 1, 5 and 9 measured up to 60 days relative to control. In kind it is functional. The note with it: route intraperitoneal. A digest of the protocol: (§4)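 BDF or CDF1 mice injected ip with ascitic leukemia cells, then dosed ip on days 1, 5 and 9. Deaths recorded for 60 days. Read-outs: percent increase in median life span over controls, and "cures" as survivors/total at 60 days.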

The subject of assay [10] is P388. The assay is described as follows: Antitumor activity against mouse P388 cells allografted in mouse assessed as disease cure at 100 mg/kg, ip on day 1, 5 and 9 measured up to 60 days. Type of assay: functional, organism-based. Details: dose 100 mg/kg. Put shortly: as §4
The subject of assay [11] is P388. The assay is described as follows: Antitumor activity against mouse P388 cells allografted in mouse assessed as increase of median life span at 100 mg/kg, ip on day 1, 5 and 9 measured up to 60 days relative to control. Type of assay: functional. The note with it: route intraperitoneal.
Assay [12] concerns B16. The assay is described as follows: Antitumor activity against mouse B16 cells allografted in BDF1 mouse assessed as disease cure at 12.5 mg/kg, ip on day 1 to 9 measured up to 80 days. Type of assay: functional, organism-based. Set-up: dose 12.5 mg/kg. A digest of the protocol: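 BDF1 mice implanted ip with a homogenate from 0.05 g of tumor. Dosed ip on days 1–9, with deaths recorded for 80 days. "Cures" counted as survivors/total at 80 days.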

For assay [13], the system named is P388. The assay is described as follows: Antitumor activity against mouse P388 cells allografted in mouse assessed as disease cure at 6.2 mg/kg, ip on day 1, 5 and 9 measured up to 60 days. Set-up: dose 6.2 mg/kg. In kind it is functional, organism-based. A digest of the protocol: as §2
Assay [14] concerns P388. The assay is described as follows: Antitumor activity against mouse P388 cells allografted in mouse assessed as increase of median life span at 6.2 mg/kg, ip on day 1, 5 and 9 measured up to 60 days relative to control. Type of assay: functional. The note with it: route intraperitoneal. A digest of the protocol:
as §1

The test system of assay [15] is B16. Put plainly: Antitumor activity against mouse B16 cells allografted in BDF1 mouse assessed as disease cure at 3.1 mg/kg, ip on day 1 to 9 measured up to 80 days. In kind it is functional, organism-based. Details: dose 3.1 mg/kg. A digest of the protocol: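 BDF1 mice implanted ip with homogenate from 0.05 g of B16 tumor, then dosed ip on days 1-9. Deaths recorded for 80 days; "cures" scored as survivors/total at 80 days.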

In assay [16] the test system is B16. Put plainly: Antitumor activity against mouse B16 cells allografted in BDF1 mouse assessed as increase of median life span at 3.1 mg/kg, ip on day 1 to 9 measured up to 80 days relative to control. In kind it is functional. The note with it: route intraperitoneal. Put shortly: as §3
Assay [17] relates to P388. Put plainly: Antitumor activity against mouse P388 cells allografted in mouse assessed as disease cure at 250 mg/kg, ip on day 1, 5 and 9 measured up to 60 days. Type of assay: functional, organism-based. Details: dose 250 mg/kg. A digest of the protocol:
as §2

In assay [18] the test system is P388. Put plainly: Antitumor activity against mouse P388 cells allografted in mouse assessed as increase of median life span at 250 mg/kg, ip on day 1, 5 and 9 measured up to 60 days relative to control. Type of assay: functional. To be noted: route intraperitoneal. Put shortly: as §1
Assay [19] concerns B16. The assay is described as follows: Antitumor activity against mouse B16 cells allografted in BDF1 mouse assessed as increase of median life span at 25 mg/kg, ip on day 1 to 9 measured up to 80 days relative to control. Type of assay: functional. To be noted: route intraperitoneal. A digest of the protocol:
as §3

In assay [20] the test system is P388. The assay is described as follows: Antitumor activity against mouse P388 cells allografted in mouse assessed as increase of median life span at 50 mg/kg, ip on day 1, 5 and 9 measured up to 60 days relative to control. In kind it is functional. The note with it: route intraperitoneal. Put shortly: as §1
For assay [21], the system named is P388. Put plainly: Antitumor activity against mouse P388 cells allografted in mouse assessed as disease cure at 50 mg/kg, ip on day 1, 5 and 9 measured up to 60 days. In kind it is functional, organism-based. Details: dose 50 mg/kg. A digest of the protocol: as §2
Assay [22] deals with P388. The assay is described as follows: Antitumor activity against mouse P388 cells allografted in mouse assessed as increase of median life span at 12.5 mg/kg, ip on day 1, 5 and 9 measured up to 60 days relative to control. The note with it: route intraperitoneal. In kind it is functional. A digest of the protocol: as §1
The test system of assay [23] is B16. The assay is described as follows: Antitumor activity against mouse B16 cells allografted in BDF1 mouse assessed as increase of median life span at 6.2 mg/kg, ip on day 1 to 9 measured up to 80 days relative to control. The note with it: route intraperitoneal. Type of assay: functional. Put shortly:
as §3

For orientation: ILS means how much longer treated animals lived than controls. Regarding `NCCNc1ccc(NCCN)c2c1C(=O)c1ccccc1C2=O`, in [1], the ILS at 200 mg/kg was 145%. For the same compound, the outcome in assay [2] and in assay [5] was inactive. Moreover, the ILS at 25 mg/kg in assay [3] came out at 144%. For the same compound, the ILS at 12.5 mg/kg in assay [4] turned out to be 82%. The ILS at 50 mg/kg in [6] was found to be 100%.
On to `O=C1c2c(O)ccc(O)c2C(=O)c2c(NCCNCCO)ccc(NCCNCCO)c21`, for which the outcome in assay [7] and in assay [8] was inactive.
Turning to `NCCNc1ccc(NCCN)c2c1C(=O)c1c(O)ccc(O)c1C2=O`, the increase in lifespan (ILS) at 3.1 mg/kg in [9] amounted to 173%.
Consider `O=C1c2c(O)ccc(O)c2C(=O)c2c(NCCN3CC3)ccc(NCCN3CC3)c21`, for which the result in assay [10] and in [12] was inactive. In addition, the ILS at 12.5 mg/kg in assay [4] is 58%. For the same compound, in assay [11], the increase in lifespan (ILS) at 100 mg/kg was 185%.
Consider `CNCCNc1ccc(NCCNC)c2c1C(=O)c1c(O)ccc(O)c1C2=O`, for which the outcome in assay [13] and in assay [15] was inactive. In assay [14], the ILS at 6.2 mg/kg was 118%. The increase in life span (ILS) at 3.1 mg/kg in [16] stood at 210%.
For the compound `O=C1c2ccccc2C(=O)c2c(NCCc3ccccn3)ccc(NCCc3ccccn3)c21`, the result in [17] was inactive. The increase in life span (ILS) at 250 mg/kg in [18] was 0%.
As to `CN(C)CCNc1ccc(NCCN(C)C)c2c1C(=O)c1ccc(O)c(O)c1C2=O`, in assay [19], the ILS at 25 mg/kg is 60%. In addition, in [20], the ILS at 50 mg/kg was found to be 57%. Besides, in [21], the result was inactive.
For `CN(C)CCCCNc1ccc(NCCCCN(C)C)c2c1C(=O)c1ccccc1C2=O`, the result in assay [17] was inactive. Also, the ILS at 250 mg/kg in assay [18] is 0%.
With `O=C1c2c(O)ccc(O)c2C(=O)c2c(NCCNCCCO)ccc(NCCNCCCO)c21`, in [22], the ILS at 12.5 mg/kg was found to be 191%. For the same compound, in assay [23], the increase in life span (ILS) at 6.2 mg/kg was 357%.
Take `O=C1c2ccccc2C(=O)c2c(NCCNCCO)ccc(NCCNCCO)c21` [AMETANTRONE]: the result in [2] was inactive. Moreover, the increase in life span (ILS) at 25 mg/kg in [3] was determined as 154%. In assay [23], the increase in lifespan (ILS) at 6.2 mg/kg was 129%.
Consider `CN(C)CCNc1ccc(NCCN(C)C)c2c1C(=O)c1ccc(C(=O)O)cc1C2=O`, for which the result in assay [17] was inactive. Moreover, the increase in lifespan (ILS) at 250 mg/kg in [18] stood at 0%.
